High-throughput results: PubChem, Broad Institute
Wnt act = Wnt/beta-catenin pathway activation; hit rate 1.2% among 300,000; Wnt/beta-catenin reporter cell assay, activator, plate reader; activation, % at 9.35 µM; in the data active = activation above about 30%, passing the limit was not always enough; inconclusive = no clear call, values can overlap the other calls
esBAF inh = inhibitors of esBAF chromatin remodeling in mouse ES cells | reporter increase, % at 12.5 µM | hit rate 2% among 350,000 | Bmi1-luciferase knock-in reporter, 24 h; 100% = twice the neutral-well signal | AID 602393; in the data active = activation above about 40%; inconclusive = no clear call, values can overlap the other calls;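 note: a rise in the Bmi1 reporter signal indicates esBAF inhibition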
Cneo AK release = causes C. neoformans cell lysis; adenylate kinase release luminescence, 4 h; normalised: neutral wells 0, clomiphene wells 100; lysis activity, % at 15 µM; hit rate 0.2% among 360,000;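 active = mean lysis activity across replicates of at least 80%, whatever share of replicates individually reach that level; inactive = mean lysis activity below 80%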
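Material: C. neoformans cells; Schedule: 4 h static compound exposure, 37 °C, read 1 h post-reagent; Measured by: adenylate kinase release luminescence; Read-out: signal increase indicating cell lysis; Controls: Clomiphene as positive lysis control.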
Env fusion inh = inhibitors of HIV Env-mediated cell fusion | hit rate 1.1% among 360,000 | inhibition, % at 12.3 µM | AID 651610 | HeLa-JRFL Env/CEM21 cell fusion, luciferase;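 active = mean replicate inhibition score of at least 50 and every replicate individually at or above 50; inconclusive = only one of the two criteria met; inactive = mean below 50 and not all replicates reaching 50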
MITF act = MITF TRPM1 promoter activation in melanoma cells; SK-MEL-5 TRPM1-promoter luciferase, 24 h; % of positive control, neutral wells = 0; activation, % at 12.5 µM; hit rate 0.75% among 300,000;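 active = mean activation of at least 80% with every replicate also reaching 80%; inconclusive = mean reaches 80% but some replicate falls short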
ERAP1 inh = inhibitors of human ERAP1 aminopeptidase. inhibition, % at 10.7 µM. hit rate 0.15% among 340,000. recombinant ERAP1, Leu-AMC fluorescence, 60 min. Q9NZ08;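 active = mean replicate inhibition of at least 30%, or all replicates individually reaching that 30% level; inactive = mean below 30% and not every replicate reaching it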
Target sequence (Q9NZ08 whole entry, looked up): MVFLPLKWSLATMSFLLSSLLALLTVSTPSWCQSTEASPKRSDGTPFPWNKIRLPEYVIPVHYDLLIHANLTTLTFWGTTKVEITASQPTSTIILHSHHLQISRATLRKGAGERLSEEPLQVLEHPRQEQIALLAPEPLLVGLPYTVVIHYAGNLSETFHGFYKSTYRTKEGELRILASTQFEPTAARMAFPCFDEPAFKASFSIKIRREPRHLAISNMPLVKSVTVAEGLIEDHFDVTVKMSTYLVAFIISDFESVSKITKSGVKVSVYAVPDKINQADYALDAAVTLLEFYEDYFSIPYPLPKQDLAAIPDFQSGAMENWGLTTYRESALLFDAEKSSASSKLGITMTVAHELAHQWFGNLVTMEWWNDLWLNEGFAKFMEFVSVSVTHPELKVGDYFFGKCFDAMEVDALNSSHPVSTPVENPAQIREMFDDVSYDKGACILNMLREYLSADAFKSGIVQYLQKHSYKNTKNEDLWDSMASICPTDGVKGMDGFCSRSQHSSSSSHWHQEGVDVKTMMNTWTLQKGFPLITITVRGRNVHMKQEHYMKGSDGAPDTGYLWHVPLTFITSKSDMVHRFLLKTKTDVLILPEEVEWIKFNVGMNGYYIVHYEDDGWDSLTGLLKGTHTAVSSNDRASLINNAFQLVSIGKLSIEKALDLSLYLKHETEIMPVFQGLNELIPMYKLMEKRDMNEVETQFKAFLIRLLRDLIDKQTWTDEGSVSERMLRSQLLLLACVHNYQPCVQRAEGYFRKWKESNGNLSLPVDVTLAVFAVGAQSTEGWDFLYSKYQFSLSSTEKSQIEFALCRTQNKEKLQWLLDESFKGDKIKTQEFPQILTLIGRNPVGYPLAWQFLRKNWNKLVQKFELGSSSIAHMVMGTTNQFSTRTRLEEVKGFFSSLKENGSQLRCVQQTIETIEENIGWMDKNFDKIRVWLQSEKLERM
Of the large screens only hits and unclear results are named; the others gave an inactive call; [ ] = another dose, or the depositor's remark. Sampled rows, rich in hits. Any-hit rate of the full collection: about 3.5%.

Nc1[nH]n(-c2ccccc2)c(=O)c1N=Nc1ccc2c(c1)OCCO2	Wnt act 34.4
COc1ccc(NC(=O)N(C)C[C@@H]2Oc3ncc(C#C[C@@H](C)O)cc3C(=O)N([C@H](C)CO)C[C@@H]2C)cc1	none (no result: Wnt act, MITF act)
O=C(Cc1cccc2ccccc12)NNC(=O)c1cccs1	none (no result: Wnt act, MITF act, ERAP1 inh)
CCc1ccc(Nc2n[n+](-c3ccccc3)c(-c3c(Cl)cccc3Cl)s2)cc1	Env fusion inh 70
CCN1/C(=C/C=C/c2sc3ccccc3[n+]2CC)Sc2ccccc21	none (no result: Wnt act, Env fusion inh, ERAP1 inh)
Cc1ccc(-c2ccc(CN3C(CC(C)C)C(=O)N(Cc4cn(CC5CCCCC5)nn4)CCS3(=O)=O)cc2)cc1 (stereo unspecified)	none (no result: MITF act)
O=C(CN1C(=O)c2ccccc2S1(=O)=O)Nc1ccon1	none
OCCn1c(-c2ccc3c(c2)OCO3)csc1=Nc1ccccc1	esBAF inh 78 (no result: ERAP1 inh)
CN(C)CCCNc1nc2cc(-c3ccc4c(ccn4C)c3)sc2c(=O)n1C	esBAF inh 67 (no result: MITF act)
COc1ccc(-c2nc(-c3ccccn3)no2)cc1	Env fusion inh 62 (no result: esBAF inh, Cneo AK release)
Cc1cccc(-c2nc3cc([N+](=O)[O-])ccc3o2)c1	esBAF inh 57.1, MITF act 90.9
CC(OC(=O)Nc1cccc(Cl)c1)C(=O)OC1CCCCC1 (stereo unspecified)	esBAF inh 53.5
Cc1nc2cc(NC(=O)N3CCC(c4ccccc4)C3)ccc2n1C (stereo unspecified)	esBAF inh 54 (no result: Env fusion inh)
COc1ccc(Cl)cc1-c1cc(C(=O)NCC2CCCCC2)[nH]n1	none (no result: MITF act)
CC(C)CC1C(=O)N(Cc2cn(CCC3OCCCO3)nn2)CCS(=O)(=O)N1Cc1ccc(-c2ccc(Cl)nc2)cc1 (stereo unspecified)	esBAF inh 58.2 (no result: Env fusion inh, MITF act)
CO[C@H]1CN(C)C(=O)c2cc(NS(C)(=O)=O)ccc2OC[C@H](C)N(Cc2ccccn2)C[C@@H]1C	none (no result: Wnt act, Cneo AK release, Env fusion inh, MITF act, ERAP1 inh)
CCN(CC)S(=O)(=O)c1ccc(N2CCOCC2)c(NC(=O)c2ccco2)c1	Env fusion inh 58.1
CO[C@H]1CN(C)C(=O)c2cc(NC(=O)c3cnccn3)ccc2OC[C@H](C)N(C)C[C@H]1C	none (no result: Wnt act, MITF act)
O=C(Nc1ccc(OCC(=O)N2CCOCC2)cc1)Nc1cccc(Cl)c1	none (no result: esBAF inh, Cneo AK release)
O=C(Cc1cccnc1)N1CC[C@H]2[C@H](CO)Nc3ccc(C#Cc4cccc(F)c4)cc3[C@H]21	none (no result: Wnt act, esBAF inh, Cneo AK release, Env fusion inh, MITF act)
CN1CCN(C(=O)C[C@@H]2CC[C@@H]3[C@H](COc4ccc(NC(=O)C5CCC5)cc4C(=O)N3C)O2)CC1	none (no result: Wnt act, esBAF inh, Cneo AK release, Env fusion inh, MITF act)
O=C(CN1CCOCC1)Nc1ccc(C2CCCCC2)cc1	Wnt act 31.0 (no result: ERAP1 inh)
COc1ccc(C(=O)c2ccc(-c3ccc(OC)cc3)nc2)cc1	none
O=[N+]([O-])c1ccc2oc(C3CCCCC3)nc2c1	esBAF inh 44.3
COc1ccc(Cn2c(C3CC3)nc3ccc(NC(=O)C4CC4)cc3c2=O)cc1	esBAF inh 67.4, MITF act 118.3 (no result: ERAP1 inh)
CC(C)(C)N1C(=O)[C@H]2[C@@H](c3ccc(Br)cc3)N3C(=O)N(c4cccc(Cl)c4)C(=O)[C@@]3(Cc3ccccc3)[C@H]2C1=O	none (no result: ERAP1 inh)
O=S(=O)(c1ccc(Cl)cc1)N1CCCN(c2nc3ccc(Cl)cc3s2)CC1	Env fusion inh 90.6 (no result: esBAF inh, Cneo AK release, MITF act, ERAP1 inh)
Cc1cccc(-c2nnc3sc(-c4ccccc4)nn23)c1	esBAF inh 41.9, MITF act inconclusive (no result: ERAP1 inh)
COc1ccc(N=C(C)C2=C(O)c3ccccc3C2=O)cc1	Wnt act 57.6 (no result: esBAF inh, ERAP1 inh)
CCc1ccc(NC(=O)c2cccnc2)cc1	Wnt act 53.1, esBAF inh 46.0 (no result: ERAP1 inh)
C[C@H]1CN([C@@H](C)CO)C(=O)c2cc(C#CCN(C)C)cnc2O[C@@H]1CN(C)C(=O)Nc1cccc(F)c1	Cneo AK release 113.5 (no result: Wnt act, MITF act)
Cc1ccccc1Nc1nc(N)nc(COC(=O)c2ccco2)n1	esBAF inh 77.1
COc1ccc(/C(O)=C2/C(=O)C(=O)N(CCN3CCOCC3)C2c2ccccn2)cc1 (stereo unspecified)	Wnt act inconclusive, esBAF inh 44 (no result: ERAP1 inh)
C[C@@H]1CN([C@H](C)CO)C(=O)c2cc(NC(=O)CCC(F)(F)F)ccc2O[C@@H](C)CCCCO[C@H]1CN(C)C(=O)Cc1ccccc1	none (no result: Wnt act, MITF act, ERAP1 inh)
Cc1nc(C)c(-c2csc(NCc3ccco3)n2)s1	esBAF inh 62 (no result: Env fusion inh)
Cc1cccc(NC(=O)CNC(=O)COc2ccc(C(=O)c3ccc(F)cc3)cc2)c1C	Wnt act 42 (no result: esBAF inh, Cneo AK release, ERAP1 inh)
CCC(=O)N(C)C[C@@H]1Oc2ncc(/C=C/c3ccccc3)cc2C(=O)N([C@H](C)CO)C[C@H]1C	none (no result: Wnt act, MITF act)
CN(C)CCCNC(=O)[C@@H]1[C@@H](CO)[C@@H]2Cn3c(ccc(-c4cccc(F)c4)c3=O)[C@H]1N2	none (no result: Wnt act, esBAF inh, Cneo AK release, MITF act)
Cc1ccc(S(=O)(=O)N[C@@H]2CC[C@H](CCNC(=O)CN3CCOCC3)O[C@@H]2CO)cc1	none (no result: Wnt act, MITF act)
O=C(c1ccc(F)cc1)c1ccc(-c2ccc(F)cc2)nc1	esBAF inh 43.8
Cc1cccc(N(C)S(=O)(=O)c2nnc(NC(=O)c3ccco3)s2)c1	none
Cc1ccc(NC(=S)Nc2ccc3cn[nH]c3c2)cc1	none (no result: esBAF inh, Cneo AK release, ERAP1 inh)
C[C@H](CO)N1C[C@H](C)[C@@H](CN(C)C(=O)Nc2ccc(C(F)(F)F)cc2)Oc2ccc(NS(C)(=O)=O)cc2CC1=O	none (no result: Wnt act, MITF act, ERAP1 inh)
CN(CC(=O)Nc1ccc(F)cc1)C(=O)COC(=O)c1cccc(N(C)C)c1	Wnt act 41, esBAF inh 48 (no result: Env fusion inh, MITF act)
O=C(COc1ccc([N+](=O)[O-])cc1Cl)N1CCc2ccccc21	Wnt act 41.7, esBAF inh 66.0, MITF act 119.3 (no result: Env fusion inh)
C[C@H]1CCCCO[C@@H](CN(C)C(=O)Nc2ccc(C(F)(F)F)cc2)[C@@H](C)CN([C@@H](C)CO)C(=O)c2cc(NC(=O)Nc3ccccc3)ccc2O1	none (no result: Wnt act, MITF act)
O=C1[C@H]2[C@@H](c3ccc(F)cc3)N3C(=O)N(c4cccc(Br)c4)C(=O)[C@@]3(Cc3ccc(Cl)cc3)[C@H]2C(=O)N1C1CCCCC1	Env fusion inh 58.7
C[C@@H]1CCCCO[C@H](CN(C)CC2CC2)[C@H](C)CN([C@H](C)CO)C(=O)c2cc(NC(=O)NC3CCCCC3)ccc2O1	none (no result: Wnt act, esBAF inh, Cneo AK release, Env fusion inh, MITF act)
Cc1ccc(-n2nnnc2SCn2nnc3ccccc3c2=O)c(C)c1	Env fusion inh 75.5 (no result: Wnt act, ERAP1 inh)
CCn1c(=O)c(C(=O)Nc2ccccc2C)c(O)c2ccccc21	esBAF inh 44.4 (no result: Wnt act, Env fusion inh, ERAP1 inh)
COc1ccc(NC(=O)Nc2ccc3c(c2)C(=O)N([C@@H](C)CO)C[C@H](C)[C@H](CN(C)S(=O)(=O)c2ccc(C)cc2)O3)cc1	Env fusion inh 78.5[16.7 µM] (no result: Wnt act, MITF act)
COC(=O)c1cc(-c2ccc(Br)cc2)on1	none (no result: MITF act)
COC(=O)c1ccc(COC(=O)c2ccc(SC)cc2OC)cc1	esBAF inh 63
Nc1ccc(C(=O)Nc2nc3ccccc3s2)cc1	Wnt act 35.3 (no result: ERAP1 inh)
CO[C@H]1CN(C)C(=O)c2cc(NC(=O)Cc3ccccc3)ccc2OC[C@@H](C)N(C(C)=O)C[C@@H]1C	none (no result: Wnt act, MITF act)
Cc1ccccc1Nc1nc(N)nc(CN(C)c2ccccc2)n1	esBAF inh 46.8 (no result: Wnt act, Env fusion inh, ERAP1 inh)
C=C(CCC(=O)c1ccccc1)C(=O)c1ccccc1	Wnt act 60 (no result: esBAF inh, Cneo AK release)
COc1cccc(NC2SC(=O)N(c3ccccc3)C2=O)c1 (stereo unspecified)	esBAF inh 59.2 (no result: MITF act)
COc1ccc2c(=O)c(C(=O)NCCc3ccccc3)c[nH]c2c1	esBAF inh 55.0
Cc1cc(NC(=O)CSc2nc(CCC3CCCC3)nc3ccccc23)no1	none (no result: MITF act, ERAP1 inh)
Cc1cccc(NC(=O)c2cc3ccccc3c(=O)o2)n1	Wnt act 52
CCN(CC)S(=O)(=O)c1ccc(N2CCOCC2)c(NC(=S)NC(=O)c2ccco2)c1	none (no result: esBAF inh)
